Sampled rows, rich in hits. Any-hit rate of the full collection: about 5.8%.
T cruzi growth-1: blocks T. cruzi growth in NIH3T3 culture | T. cruzi beta-gal in NIH3T3, GalScreen luminescence, 90 h | inhibition, % at 8.34 µM | 77,000 compounds, 5.9% hits;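 active = mean inhibition above about 93%, with at least 55% of replicates each passing it, limit read from the data, passing the limit was not always enough; inconclusive = only one of those two conditions holds; inactive = neither condition holds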
IDH1 R132H inh: IDH1 R132H (human) inhibition; 70,000 compounds, 0.18% hits; O75874; AID 624101; IDH1 R132H reductase, diaphorase/resazurin fluorescence, 60 min; inhibition, % at 10 µM; in the data active = inhibition above about 34%; inconclusive = no clear call, values can overlap the other calls; inactive = below about 11%;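 also: 0% = DMSO and 100% = no enzyme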
GASC1 inh: blocks human GASC-1 (KDM4C) demethylase activity | inhibition, % at 12.5 µM | 96,000 compounds, 0.15% hits | GST-KDM4C 2-372, H3K9me3 peptide, LANCE TR-FRET | Q9H3R0;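 active = mean replicate inhibition above about 25%, with at least 55% of replicates also reaching it, limit read from the data, passing the limit was not always enough; inconclusive = only one of those two conditions met; inactive = neither condition met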
Target sequence (Q9H3R0 2-372 limits assumed): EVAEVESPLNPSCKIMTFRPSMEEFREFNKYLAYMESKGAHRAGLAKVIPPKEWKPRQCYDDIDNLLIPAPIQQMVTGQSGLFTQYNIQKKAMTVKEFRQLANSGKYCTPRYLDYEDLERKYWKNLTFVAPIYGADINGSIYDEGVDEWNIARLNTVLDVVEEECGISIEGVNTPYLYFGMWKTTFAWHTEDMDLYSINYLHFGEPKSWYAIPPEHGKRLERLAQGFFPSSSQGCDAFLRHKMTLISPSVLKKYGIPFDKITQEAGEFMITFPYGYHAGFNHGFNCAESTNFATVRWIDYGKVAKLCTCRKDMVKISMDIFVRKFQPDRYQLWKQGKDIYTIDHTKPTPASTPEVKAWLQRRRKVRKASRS
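Assay system: GST-GASC-1 enzyme fragment 2-372 | Amount: 10 nM enzyme | Medium: HEPES buffer, pH 7.5, plus ascorbate | Reagent: H3K9me3 peptide substrate, Fe(II), 2-oxoglutarate | Doses: Single-point compound screen | Incubation: 30 min demethylation and 1 h detection at room temperature | Measured by: LANCE TR-FRET, excitation 340 nm, emissions 618 and 671 nm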
Pf Dd2 growth: inhibitors of Plasmodium falciparum Dd2 growth; P. falciparum Dd2 growth, SYBR Green, 72 h; hits give low values; 94,000 compounds, 2.3% hits; activity change, % at 10 µM; in the data active = activity change below about -80%; inconclusive = no clear call, values can overlap the other calls
T cruzi growth-2: blocks T. cruzi growth in NIH3T3 host cells; T. cruzi beta-gal in NIH3T3, GalScreen luminescence, 90 h; 5,600 compounds, 72% hits; inhibition, % at 8.35 µM; shares compounds with T cruzi growth-1;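 active = mean replicate inhibition above about 95% and at least 55% of replicates individually reaching it, limit read from the data; inconclusive = only one of the two criteria is met; inactive = neither criterion is met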
T cruzi growth-3: Trypanosoma cruzi proliferation inhibition | shares compounds with T cruzi growth-1 | T. cruzi beta-gal in NIH3T3, GalScreen luminescence, 90 h | inhibition, % at 2.09 µM | 5,600 compounds, 21% hits | AID 651740;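 active = mean inhibition above about 95%, with at least 55% of replicates also reaching it, limit read from the data; inconclusive = meets just one of the two conditions; inactive = meets neither condition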;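 also: plate controls were neutral control median for no effect and positive control median for full effect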
NIH3T3 tox: NIH/3T3 (mouse) viability loss; AID 651742; NIH/3T3 viability, CellTiter-Glo ATP luminescence, 90 h; shares compounds with T cruzi growth-1; 5,600 compounds, 14% hits; cytotoxicity (signal decrease), % at 8.35 µM;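 active = mean signal decrease across replicates above about 35% based on untreated-well scatter, with enough replicates individually passing, limit read from the data; inconclusive = no rule stated though some were filed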;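 also: 0% = median of neutral control wells and 100% = median of positive control wells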
3T3 cytotox 2: kills mouse NIH/3T3 fibroblasts; 5,600 compounds, 56% hits; NIH/3T3 viability, CellTiter-Glo ATP luminescence, 90 h; shares compounds with T cruzi growth-1; inhibition, % at 24.9 µM;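 active = mean loss of cell viability signal at or above a set limit, and enough replicates individually reaching it; inconclusive = meets only the mean limit or only the replicate share; inactive = meets neither condition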;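 also: 0% = median of neutral control wells and 100% = median of positive control wells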
* marks the source's active call; other numbers are inactive results; ? = inconclusive; · = not tested or not shown.

SMILES	T cruzi growth-1	IDH1 R132H inh	GASC1 inh	Pf Dd2 growth	T cruzi growth-2	T cruzi growth-3	NIH3T3 tox	3T3 cytotox 2
COc1ccc(-c2ccc3c(c2)[C@@H]2[C@@H](CCN2C(=O)c2ccc4c(c2)OCO4)[C@@H](CO)N3C)cc1	99.5*	·	-2.2	-55.9	105.2*	100.0*	22.4	19.0
COc1ccccc1-c1ccc([C@@H]2[C@@H](CO)N3CCCCN(C(=O)CN4CCOCC4)C[C@@H]23)cc1	114.3*	·	0.7	-21.3	38.7	-28.7	3.4	25.9*
CC(C)CC#Cc1ccc2c(c1)O[C@@H](CN(C)C(=O)c1ccccc1)[C@H](C)CN([C@@H](C)CO)S2(=O)=O	115.8*	-0.1	-2.4	-68.8	109.6*	57.3	38.9*	108.3*
C[C@@H]1CN([C@H](C)CO)C(=O)c2cc(C#Cc3cccc(F)c3)cnc2O[C@H]1CN(C)C(=O)C1CCCCC1	100.9*	0.0	-0.8	-70.8	109.9*	83.9	-2.3	103.3*
C[C@H](CO)N1C[C@H](C)[C@H](CN(C)Cc2ccc(Cl)c(Cl)c2)OCc2ccccc2-c2c(n(C)c3ccccc23)C1=O	·	·	-2.1	-74.2	·	·	·	·
CCC(=O)N1CCCCN2[C@H](C1)[C@@H](c1ccc(C#Cc3ccccc3)cc1)[C@@H]2CO	94.4	·	0.4	-5.5	·	·	·	·
CCCC#Cc1cnc2c(c1)C(=O)N([C@@H](C)CO)C[C@H](C)[C@@H](CN(C)C(=O)Cc1ccccc1)O2	37.0	0.1	-0.1	-33.4	·	·	·	·
CN1C(=O)c2cc(NC(=O)c3cnccn3)ccc2OC[C@H]2O[C@@H](CC(=O)N[C@@H]3CCN(Cc4ccccc4)C3)CC[C@@H]21	·	·	2.8	-2.8	·	·	·	·
O=C(c1cccc(F)c1)N1CC[C@@H]2[C@@H](CO)Nc3ccc(-c4ccccc4F)cc3[C@@H]21	40.1	·	-0.2	6.7	·	·	·	·
COc1ccc(NC(=O)N2CCCCN3[C@H](CO)[C@@H](c4ccc(C#CCC(C)C)cc4)[C@H]3C2)cc1	121.9*	·	-1.4	-68.4	88.3	101.3*	117.1*	105.7*
C[C@@H]1CCCCO[C@H](CN(C)C(=O)CCC(F)(F)F)[C@H](C)CN([C@H](C)CO)C(=O)c2cc(NS(=O)(=O)c3ccc(Cl)cc3)ccc2O1	101.2*	-0.3	-0.8	-64.9	100.2*	60.8	18.4	-4.1
COCC(=O)N1CCCCN2[C@H](CO)[C@H](c3ccc(-c4ccc(OC)cc4)cc3)[C@@H]2C1	103.0*	·	0.7	13.5	75.8	11.3	22.1	31.9*
C[C@@H]1CN([C@@H](C)CO)C(=O)c2cccc(NC(=O)Nc3cccc4ccccc34)c2O[C@H]1CN(C)C(=O)Nc1ccc(F)cc1	60.5	1.2	12.7	-45.3	·	·	·	·
CC(C)(C)[S@](=O)N1Cc2cc(C(=O)NCc3ccncc3)nc(-c3cccc(-c4cccc(C#N)c4)c3)c2[C@@H]1CCO	71.8	-0.1	-1.0	-66.2	·	·	·	·
C[C@@H]1CN([C@H](C)CO)C(=O)c2cc(NC(=O)Cc3ccccc3)ccc2O[C@@H](C)CCCCO[C@H]1CN(C)S(=O)(=O)c1ccc(Cl)cc1	95.8*	·	0.5	-81.9*	107.2*	77.3	17.2	13.6
CCS(=O)(=O)Nc1ccc2c(c1)C(=O)N(C)[C@H]1CC[C@H](CC(=O)Nc3ccccc3C)O[C@@H]1CO2	·	·	1.3	48.8	·	·	·	·
COc1cccc(NC(=O)N(C)C[C@@H]2Oc3cc(C#Cc4ccc(F)cc4)ccc3S(=O)(=O)N([C@H](C)CO)C[C@H]2C)c1	103.1*	·	0.4	-77.7	97.7*	93.5	22.4	55.1*
C[C@H](CO)N1C[C@H](C)[C@@H](CN(C)Cc2ccncc2)OCCCC[C@H](C)Oc2ccc(N(C)C)cc2C1=O	33.2	1.9	2.0	4.0	·	·	·	·
C[C@@H]1CCCCO[C@H](CN(C)Cc2ccc(C(F)(F)F)cc2)[C@@H](C)CN([C@H](C)CO)C(=O)c2cc(NC(=O)Nc3ccc(F)cc3)ccc2O1	61.5	·	-0.1	-28.2	·	·	·	·
C[C@@H]1CN([C@@H](C)CO)C(=O)c2cc(NC(=O)c3ccncc3)ccc2O[C@H]1CN(C)C(=O)Nc1ccc(C(F)(F)F)cc1	-28.9	·	0.4	-5.8	·	·	·	·
CC(C)CC#Cc1ccc2c(c1)O[C@H](CN(C)C(=O)c1ccccc1)[C@H](C)CN([C@@H](C)CO)S2(=O)=O	117.9*	-0.2	-3.2	-54.5	104.1*	98.3*	21.6	105.5*
CN1CCCCN2[C@H](CO)[C@H](c3ccc(-c4cccnc4)cc3)[C@@H]2C1	?	·	-0.2	-64.2	75.7	32.5	2.0	-12.6
C[C@H](NC(=O)C[C@H]1C=C[C@@H](NC(=O)C2CCC2)[C@H](CO)O1)c1ccccc1	20.4	2.9	3.2	-3.8	·	·	·	·
COc1ccccc1NC(=O)CSc1nnc(-c2cccc3ccccc23)n1-c1ccccc1	·	0.0	·	·	·	·	·	·
C[C@@H]1CN([C@@H](C)CO)C(=O)c2cc(NC(=O)C3CCCCC3)ccc2O[C@@H]1CN(C)Cc1ccc(Cl)c(Cl)c1	?	1.5	1.1	1.4	103.0*	94.5	11.7	39.3*
C[C@H](CO)N1C[C@H](C)[C@H](CN(C)S(=O)(=O)c2ccc(F)cc2)OCCCC[C@H](C)Oc2ccc(NS(=O)(=O)c3ccc(F)cc3)cc2C1=O	118.6*	·	0.6	-45.5	102.6*	91.4	8.1	-14.7
O=C(Nc1ccccc1F)N1CCCCN2[C@@H](CO)[C@H](c3ccc(-c4cccnc4)cc3)[C@@H]2C1	101.8*	·	-0.2	10.4	106.1*	40.4	-10.4	33.7*
Cc1cccc(S(=O)(=O)N2CC[C@@H]3[C@@H](CO)Nc4ccc(C#Cc5ccccc5F)cc4[C@@H]32)c1	49.4	·	-0.9	-27.9	·	·	·	·
CC(C)NC(=O)N1CCCCN2[C@H](CO)[C@H](c3ccc(C#Cc4ccccc4F)cc3)[C@H]2C1	109.4*	·	-1.8	-33.5	104.0*	107.1*	31.1	103.2*
CCCC(=O)Nc1ccc2c(c1)C(=O)N(C)[C@@H]1CC[C@@H](CC(=O)NCCc3ccccc3)O[C@H]1CO2	-22.2	·	0.2	4.7	·	·	·	·

Compound activity: PubChem BioAssay, Broad Institute
